Drawing on ChEMBL document CHEMBL3046122, “Preparation and biological activity of four epiprogoitrin myrosinase-derived products” (2001), this text covers Activity for four compounds.

Structures are written as SMILES. The source made the active and inactive calls. The calls are words filed in the database; no cut-off is given here.

Test [1] relates to Lactuca sativa. Kind of test: Antigerminative activity against Lactuca sativa (lettuce) seeds at 2 mM after 7 days relative to control. The format is functional, organism-based. In short, it runs like this:
(§1)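 Lettuce (L. sativa cv. Romana) seeds germinated on filter paper at 20 °C for 7 days with each product at 0.4-32.0 mM. Read-out is the mean percentage of normal seedlings, expressed as percent of the untreated control.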

Test [2] deals with Lactuca sativa. Description: Toxicity against Lactuca sativa (lettuce) assessed as Inhibition of root growth at 0.4 to 2 mM after 7 days relative to control. The format is functional, organism-based. In short, it runs like this: (§2)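 Lettuce (L. sativa cv. Romana) seeds were kept on filter paper at 20 °C for 7 days with each product at 0.4-32.0 mM. Root length of normal seedlings was measured at the end and given as percent of the untreated control. Three replicates were run.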

The test system of test [3] is Lactuca sativa. Description: Antigerminative activity against Lactuca sativa (lettuce) seeds up to 0.8 mM after 7 days relative to control. The format is functional, organism-based. In short, it runs like this: as §1
The subject of test [4] is Lactuca sativa. Description: Toxicity against Lactuca sativa (lettuce) assessed as root apex necrosis at low concentration after 7 days. The test is classed as functional, organism-based. The procedure, abridged:
(§3)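 Lettuce (L. sativa cv. Romana) seeds were kept on filter paper at 20 °C for 7 days with each product at 0.4-32.0 mM. Seedlings were scored at the end for abnormalities: root apex necrosis, absent cotyledons, and imbibed seeds with broken coats from starting radicle protrusion.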

Test [5] deals with Lactuca sativa. Kind of test: Toxicity against Lactuca sativa (lettuce) assessed as imbibed seed with broken seed coat at low concentration after 7 days. The test is classed as functional, organism-based. The procedure, abridged:
as §3

Test [6] deals with Lactuca sativa. Description: Toxicity against Lactuca sativa (lettuce) assessed as decrease in cotyledons at low concentration after 7 days. The format is functional, organism-based. In short, it runs like this: as §3
Test [7] has as its system Lactuca sativa. Description: Toxicity against Lactuca sativa (lettuce) assessed as seed radicle protrusion at low concentration after 7 days. The test is classed as functional, organism-based. The procedure, abridged:
as §3

For test [8], the system named is Lactuca sativa. Kind of test: Antigerminative activity against Lactuca sativa (lettuce) seeds at 1.2 mM after 7 days relative to control. The test is classed as functional. The procedure, abridged: as §1
Test [9] deals with Lactuca sativa. Description: Antigerminative activity against Lactuca sativa (lettuce) seeds up to 2.4 to 3.2 mM after 7 days relative to control. The test is classed as functional, organism-based. The procedure, abridged:
as §1

The test system of test [10] is Lactuca sativa. Description: Toxicity against Lactuca sativa (lettuce) assessed as Inhibition of root growth after 7 days relative to control. The test is classed as functional, organism-based. The procedure, abridged:
as §2

The subject of test [11] is Lactuca sativa. Kind of test: Toxicity against Lactuca sativa (lettuce) assessed as Inhibition of root growth up to 16 mM after 7 days relative to control. The format is functional, organism-based. The procedure, abridged:
as §2

For test [12], the system named is Lactuca sativa. Kind of test: Antigerminative activity against Lactuca sativa (lettuce) seeds at 0.8 to 20 mM after 7 days relative to control. The test is classed as functional, organism-based. In short, it runs like this:
as §1

In test [13] the test system is Lactuca sativa. Description: Toxicity against Lactuca sativa (lettuce) assessed as Inhibition of root growth at 4 mM after 7 days relative to control. Also on record: scale not given: the % may be the effect or the level left. The test is classed as functional. The procedure, abridged:
(§4)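 Lettuce (L. sativa cv. Romana) seeds germinated on filter paper at 20 °C for 7 days with doses of 0.4-32.0 mM. Root length of normal seedlings was measured at the end and expressed as percent of control. Three replicates were run, with standard error given.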

Test [14] deals with Lactuca sativa. Kind of test: Antigerminative activity against Lactuca sativa (lettuce) seeds up to 16 mM after 7 days relative to control. The format is functional, organism-based. In short, it runs like this:
(§5)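 Lettuce seeds (L. sativa cv. Romana) incubated on filter paper at 20 °C for 7 days with each product at 0.4-32.0 mM. Read-out was the mean percentage of normal seedlings, expressed as percent of the untreated control.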

In test [15] the test system is Lactuca sativa. Description: Toxicity against Lactuca sativa (lettuce) assessed as Inhibition of root growth at 8 to 32 mM after 7 days relative to control. The format is functional, organism-based. The procedure, abridged: as §4
Test [16] deals with Lactuca sativa. Kind of test: Antigerminative activity against Lactuca sativa (lettuce) seeds at 24 to 32 mM after 7 days relative to control. The format is functional, organism-based. In short, it runs like this: as §5
For test [17], the system named is Lactuca sativa. Description: Toxicity against Lactuca sativa (lettuce) assessed as root tissue rotting at 32 mM after 7 days. The test is classed as functional, organism-based.
In test [18] the test system is Lactuca sativa. Kind of test: Toxicity against Lactuca sativa (lettuce) assessed as decrease in root hair at 24 to 32 mM after 7 days. The test is classed as functional, organism-based.
Test [19] concerns Lactuca sativa. Kind of test: Toxicity against Lactuca sativa (lettuce) assessed as branched root formation at low concentration after 7 days. The format is functional, organism-based.

For `N#CC[C@H](O)[C@@H]1CS1`, the outcome with Lactuca sativa [1], in the test with Lactuca sativa [2], in the test on Lactuca sativa [3], in the test on Lactuca sativa [4], in the test with Lactuca sativa [5] and in the test with Lactuca sativa [6] was Active. Besides, the result in the test on Lactuca sativa [7] was Active. Besides, the Activity in the test with Lactuca sativa [8] is on record as 40%.
Take `N#CC[C@H](O)[C@H]1CS1`: the outcome in the test on Lactuca sativa [9], in the test with Lactuca sativa [4], in the test with Lactuca sativa [5], in the test on Lactuca sativa [6] and in the test on Lactuca sativa [7] was Active. In the test with Lactuca sativa [10], the Activity entry was “Dose-dependent effect”.
For `C=C[C@@H](O)CC#N`, the outcome in the test on Lactuca sativa [11] was inactive. Moreover, the result in the test with Lactuca sativa [12], with Lactuca sativa [4], with Lactuca sativa [5], in the test on Lactuca sativa [6] and in the test with Lactuca sativa [7] was Active.
For the compound `C=C[C@@H]1CNC(=S)O1`, the Activity in the test on Lactuca sativa [13] is recorded as more than 40%. Besides, the result in the test with Lactuca sativa [14] was inactive. Besides, the result in the test with Lactuca sativa [15], in the test on Lactuca sativa [16], in the test on Lactuca sativa [17], in the test on Lactuca sativa [18] and in the test on Lactuca sativa [19] was Active.
